Where only a bound is given, the exact number is not on record here.

The term GI50 denotes the concentration that inhibits growth by half.

Experiment [1] can be described thus: Cytotoxicity against human BE(2)-C cells assessed as growth inhibition after 72 hrs by MTT assay. The class given is functional. In a few lines:
(§1)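 Cells in logarithmic growth kept in DMEM with 10% FBS, 10 mM sodium bicarbonate, penicillin 100 IU/mL, glutamine 4 mM, at 37 °C under 5% CO2. Plated in duplicate at 2500–4000 cells/well. Compound (30 mM DMSO stock) added 24 h after plating. MTT read at 540 nm after 72 h exposure.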
In general terms: Formazan colour is commonly taken as a measure of viable cells.

Experiment [2] relates to A-431. The experiment in a line: Cytotoxicity against human A431 cells assessed as growth inhibition at 25 uM after 72 hrs by MTT assay relative to control. The class given is functional. The settings on record: A-431, 72 h, read-out: GI. In a few lines:
as §1

The nature of experiment [3]: Cytotoxicity against human U87 cells assessed as growth inhibition after 72 hrs by MTT assay. The class given is functional, U-87MG ATCC. The settings on record: U-87 MG. In a few lines: as §1
Experiment [4] deals with DU-145. The experiment in a line: Cytotoxicity against human DU145 cells assessed as growth inhibition at 25 uM after 72 hrs by MTT assay relative to control. The experiment is classed as functional. The note with it: DU-145, 72 h, read-out: GI. In a few lines:
as §1

Experiment [5] can be described thus: Cytotoxicity against human U87 cells assessed as growth inhibition at 25 uM after 72 hrs by MTT assay relative to control. The settings on record: U-87 MG, read-out: GI. The class given is functional, U-87MG ATCC. In short, it runs like this:
as §1

Experiment [6] concerns HT-29. The experiment in a line: Cytotoxicity against human HT-29 cells assessed as growth inhibition at 25 uM after 72 hrs by MTT assay relative to control. The class given is functional. The settings on record: HT-29, 72 h, read-out: GI. In short, it runs like this: as §1
The nature of experiment [7]: Cytotoxicity against human H460 cells assessed as growth inhibition at 25 uM after 72 hrs by MTT assay relative to control. The class given is functional. The settings on record: NCI-H460, 72 h, read-out: GI. In short, it runs like this:
as §1

In experiment [8] the test system is DU-145. The experiment in a line: Cytotoxicity against human DU145 cells assessed as growth inhibition after 72 hrs by MTT assay. The class given is functional. The note with it: DU-145, 72 h. In a few lines:
as §1

The subject of experiment [9] is A-431. The experiment in a line: Cytotoxicity against human A431 cells assessed as growth inhibition after 72 hrs by MTT assay. The class given is functional. The settings on record: A-431, 72 h. In short, it runs like this:
as §1

Experiment [10] can be described thus: Cytotoxicity against human H460 cells assessed as growth inhibition after 72 hrs by MTT assay. The settings on record: NCI-H460, 72 h. The experiment is classed as functional. In a few lines: as §1
Experiment [11] has as its system MCF7. The experiment in a line: Cytotoxicity against human MCF7 cells assessed as growth inhibition after 72 hrs by MTT assay. The class given is functional. The settings on record: MCF7, 72 h. In short, it runs like this:
as §1

The test system of experiment [12] is A2780. The experiment in a line: Cytotoxicity against human A2780 cells assessed as growth inhibition after 72 hrs by MTT assay. The experiment is classed as functional. The settings on record: A2780, 72 h. In a few lines: as §1
Experiment [13] in a line: Cytotoxicity against human MIA cells assessed as growth inhibition at 25 uM after 72 hrs by MTT assay relative to control. The settings on record: read-out: GI. The class given is functional. In a few lines: as §1
A short description of experiment [14]: Cytotoxicity against human SJ-G2 cells assessed as growth inhibition after 72 hrs by MTT assay. The class given is functional. The note with it: SJ-G2, 72 h. In a few lines:
as §1

Experiment [15] can be described thus: Cytotoxicity against human BE(2)-C cells assessed as growth inhibition at 25 uM after 72 hrs by MTT assay relative to control. The class given is functional. The note with it: read-out: GI. In a few lines:
as §1

Experiment [16] in a line: Cytotoxicity against human MIA cells assessed as growth inhibition after 72 hrs by MTT assay. The experiment is classed as functional. In short, it runs like this:
as §1

In experiment [17] the test system is MCF7. The experiment in a line: Cytotoxicity against human MCF7 cells assessed as growth inhibition at 25 uM after 72 hrs by MTT assay relative to control. The class given is functional. The note with it: MCF7, 72 h, read-out: GI. In a few lines:
as §1

The nature of experiment [18]: Cytotoxicity against mouse SMA cells assessed as growth inhibition at 25 uM after 72 hrs by MTT assay relative to control. The experiment is classed as functional. The note with it: read-out: GI. In short, it runs like this:
as §1

Experiment [19] relates to SW480. The experiment in a line: Cytotoxicity against human SW480 cells assessed as growth inhibition after 72 hrs by MTT assay. The class given is functional. The settings on record: SW480, 72 h. In a few lines: as §1
Experiment [20] relates to HT-29. The experiment in a line: Cytotoxicity against human HT-29 cells assessed as growth inhibition after 72 hrs by MTT assay. The experiment is classed as functional. The settings on record: HT-29, 72 h. In a few lines: as §1
Experiment [21] concerns SW480. The experiment in a line: Cytotoxicity against human SW480 cells assessed as growth inhibition at 25 uM after 72 hrs by MTT assay relative to control. The experiment is classed as functional. The note with it: SW480, 72 h, read-out: GI. In a few lines:
as §1

The subject of experiment [22] is A2780. The experiment in a line: Cytotoxicity against human A2780 cells assessed as growth inhibition at 25 uM after 72 hrs by MTT assay relative to control. The experiment is classed as functional. The note with it: A2780, 72 h, read-out: GI. In a few lines: as §1
Experiment [23] in a line: Cytotoxicity against human SJ-G2 cells assessed as growth inhibition at 25 uM after 72 hrs by MTT assay relative to control. The class given is functional. The settings on record: SJ-G2, 72 h, read-out: GI. In short, it runs like this:
as §1

Experiment [24] is described as follows: Cytotoxicity against mouse SMA cells assessed as growth inhibition after 72 hrs by MTT assay. The class given is functional. In short, it runs like this:
as §1

In the case of `O=C(NCC(c1ccccc1)c1ccccc1)c1cc(Br)c(Br)[nH]1`, the concentration for 50% growth inhibition (GI50) is 16 µM in experiment [1]; 36 µM in experiment [3]; 21 µM with DU-145 [8]; 19 µM in the experiment on A-431 [9]; 18 µM in [10]; 10 µM in the experiment with MCF7 [11]. The GI50 stood at 13 µM with A2780 [12]; 27 µM in [14]; 18 µM in [16]; 34 µM in the experiment on SW480 [19]; 16 µM in the experiment on HT-29 [20]; 11 µM in experiment [24]. In addition, the inhibition of growth at 25 µM with A-431 [2] was 56%; with DU-145 [4], 56%; in experiment [5] it was 48%; in the experiment on HT-29 [6], 82%; in [7], 67%; in [13] it was 69%. In addition, the inhibition of growth at 25 µM in experiment [15] is greater than 100%; in the experiment on MCF7 [17], greater than 100%; in experiment [18], 80%; with SW480 [21], 33%; in the experiment with A2780 [22] it was 94%; in experiment [23], 56%.
Take `O=C(NCc1ccc(Cl)cc1)c1cc(Br)c(Br)[nH]1`: the GI50 amounted to 32 µM in experiment [1]; 34 µM in experiment [3]; 27 µM in the experiment with DU-145 [8]; 24 µM with A-431 [9]; 28 µM in experiment [10]; 14 µM in the experiment on MCF7 [11]. For the same molecule, the GI50 with A2780 [12] was found to be 13 µM; in [14] it was 28 µM; in experiment [16] it was 22 µM; in the experiment on SW480 [19], 36 µM; in the experiment with HT-29 [20], 13 µM; in experiment [24], 16 µM. The inhibition of growth at 25 µM in the experiment on A-431 [2] was 37%; in the experiment with DU-145 [4] it was 40%; in experiment [5], 30%; with HT-29 [6], 95%; in [7], 57%; in experiment [13] it was 63%. The inhibition of growth at 25 µM in experiment [15] was 24%; with MCF7 [17], greater than 100%; in experiment [18], 79%; with SW480 [21], 11%; in the experiment on A2780 [22], 86%; in experiment [23] it was 42%.
`O=C(NCc1ccc(Cl)c(Cl)c1)c1cc(Br)c(Br)[nH]1`: the GI50 in [1] turned out to be 24 µM; in [3], 27 µM; in the experiment with DU-145 [8], 20 µM; with A-431 [9], 20 µM; in experiment [10], 19 µM; in the experiment on MCF7 [11], 12 µM. Further, the GI50 in the experiment with A2780 [12] was 15 µM; in experiment [14], 18 µM; in [16], 17 µM; with SW480 [19], 33 µM; in the experiment on HT-29 [20], 17 µM; in experiment [24] it was 17 µM. In addition, the inhibition of growth at 25 µM in the experiment with A-431 [2] stood at 57%; in the experiment with DU-145 [4], 66%; in experiment [5], 55%; with HT-29 [6] it was 77%; in experiment [7], 66%; in experiment [13], 77%. For the same molecule, the inhibition of growth at 25 µM is 44% in experiment [15]; greater than 100% in the experiment on MCF7 [17]; 84% in experiment [18]; 22% in the experiment with SW480 [21]; 90% in the experiment on A2780 [22]; 70% in experiment [23].
As to `O=C(NCCc1ccc(O)cc1)c1cc(Br)c(Br)[nH]1`, the GI50 is 16 µM in [1]; greater than 50 µM in experiment [3]; greater than 50 µM with DU-145 [8]; 20 µM in the experiment on A-431 [9]; 39 µM in experiment [10]; 12 µM with MCF7 [11]. Moreover, the 50% growth inhibitory concentration (GI50) with A2780 [12] is 11 µM; in experiment [14], 30 µM; in experiment [16], 43 µM; in the experiment on SW480 [19], greater than 50 µM; in the experiment with HT-29 [20], 28 µM; in experiment [24], 23 µM. Besides, the inhibition of growth at 25 µM was 68% in the experiment with A-431 [2]; 3% in the experiment with DU-145 [4]; less than 0% in experiment [5]; 48% in the experiment on HT-29 [6]; 11% in experiment [7]; 20% in experiment [13]. The inhibition of growth at 25 µM in experiment [15] was 101%; with MCF7 [17], 81%; in experiment [18], 46%; in the experiment on SW480 [21], less than 0%; in the experiment on A2780 [22], 90%; in experiment [23], 44%.
Take `O=C(NCc1ccccc1)c1cc(Br)c(Br)[nH]1`: the 50% growth inhibitory concentration (GI50) in experiment [1] was 4.8 µM; in [3] it was greater than 50 µM; in the experiment on DU-145 [8], 33 µM; in the experiment on A-431 [9] it was 22 µM; in experiment [10], 35 µM; with MCF7 [11], 11 µM. Moreover, the GI50 was 14 µM in the experiment on A2780 [12]; 11 µM in [14]; greater than 50 µM in [16]; greater than 50 µM in the experiment on SW480 [19]; 4.6 µM with HT-29 [20]; 25 µM in experiment [24]. Further, the inhibition of growth at 25 µM is 56% in the experiment on A-431 [2]; 52% in the experiment with DU-145 [4]; 31% in experiment [5]; greater than 100% in the experiment with HT-29 [6]; 43% in experiment [7]; 33% in experiment [13]. In addition, the inhibition of growth at 25 µM in experiment [15] was greater than 100%; in the experiment with MCF7 [17], greater than 100%; in [18] it was 61%; with SW480 [21], 33%; with A2780 [22] it was 84%; in experiment [23], 95%.
Take `Nc1ncc(/C=C/CNC(=O)c2cc(Br)c(Br)[nH]2)[nH]1` [OROIDIN]: the concentration for 50% growth inhibition (GI50) in [1] is greater than 50 µM; in experiment [3], greater than 50 µM; with DU-145 [8], greater than 50 µM; with A-431 [9] it was greater than 50 µM; in experiment [10], greater than 50 µM; with MCF7 [11], 42 µM. Also, the concentration for 50% growth inhibition (GI50) in the experiment with A2780 [12] is 24 µM; in experiment [14], greater than 50 µM; in [16], greater than 50 µM; in the experiment on SW480 [19] it was greater than 50 µM; in the experiment with HT-29 [20], greater than 50 µM; in experiment [24], greater than 50 µM. Moreover, the inhibition of growth at 25 µM turned out to be 6% in the experiment with A-431 [2]; 23% in the experiment on DU-145 [4]; 3% in experiment [5]; 31% with HT-29 [6]; 7% in [7]; 21% in experiment [13]. Also, the inhibition of growth at 25 µM was 6% in experiment [15]; 27% with MCF7 [17]; 15% in [18]; 8% in the experiment on SW480 [21]; 51% with A2780 [22]; less than 0% in [23].

These data come from ChEMBL document CHEMBL3112444, “Synthesis and anticancer activity of focused compound libraries from the natural product lead, oroidin” (2014).
